Test results published in ChEMBL document CHEMBL1140299, “1-Benzhydryl-3-phenylurea and 1-benzhydryl-3-phenylthiourea derivatives: new templates among the CB1 cannabinoid receptor inverse agonists” (J Med Chem, 2005).

What was measured:
[1] = target: Cannabinoid receptor 2 (Homo sapiens) (UniProt P34972); assay: Displacement of [3H]CP-55940 from human CB2 receptor expressed in CHO cells at 10 uM; type: cell-based
Outline: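 Competition binding on membranes of cells expressing hCB2 (40 µg per tube) with [3H]-CP-55940 (1 nM) at 30 °C for 1 h. Buffer: 50 mM Tris-HCl, 3 mM MgCl2, 1 mM EDTA, 0.5% BSA, pH 7.4. DMSO stocks diluted 100× into buffer. Nonspecific binding defined with 10 µM HU-210. Bound label collected by filtration on PEI-pretreated GF/B filters and counted by scintillation. Run at least in triplicate.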

[2] = target: T1, Cannabinoid receptor 1 (Homo sapiens, UniProt P21554); assay: biochemical; type: cell-based, CHO
T1 sequence (P21554 whole entry): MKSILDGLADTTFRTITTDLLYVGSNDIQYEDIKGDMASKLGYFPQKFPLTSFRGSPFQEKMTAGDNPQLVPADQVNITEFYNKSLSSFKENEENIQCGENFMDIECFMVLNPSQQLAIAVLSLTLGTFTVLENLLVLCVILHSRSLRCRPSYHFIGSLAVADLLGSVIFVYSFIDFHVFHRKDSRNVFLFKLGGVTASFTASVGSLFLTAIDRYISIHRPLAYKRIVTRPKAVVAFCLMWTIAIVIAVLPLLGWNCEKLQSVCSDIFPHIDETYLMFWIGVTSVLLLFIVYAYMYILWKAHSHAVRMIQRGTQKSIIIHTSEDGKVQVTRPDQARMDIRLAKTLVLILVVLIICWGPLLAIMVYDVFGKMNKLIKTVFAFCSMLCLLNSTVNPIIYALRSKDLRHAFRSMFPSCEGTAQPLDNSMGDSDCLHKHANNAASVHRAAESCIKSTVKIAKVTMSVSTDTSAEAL

[3] = target: T1, Cannabinoid receptor 1; conditions: at 10 µM
[4] = target: T1, Cannabinoid receptor 1; assay: Activity at human CB1 receptor by [35S]GTP-gamma-S binding stimulation assay; type: functional

Chain of Cannabinoid receptor 2 (Homo sapiens) (P34972 whole entry): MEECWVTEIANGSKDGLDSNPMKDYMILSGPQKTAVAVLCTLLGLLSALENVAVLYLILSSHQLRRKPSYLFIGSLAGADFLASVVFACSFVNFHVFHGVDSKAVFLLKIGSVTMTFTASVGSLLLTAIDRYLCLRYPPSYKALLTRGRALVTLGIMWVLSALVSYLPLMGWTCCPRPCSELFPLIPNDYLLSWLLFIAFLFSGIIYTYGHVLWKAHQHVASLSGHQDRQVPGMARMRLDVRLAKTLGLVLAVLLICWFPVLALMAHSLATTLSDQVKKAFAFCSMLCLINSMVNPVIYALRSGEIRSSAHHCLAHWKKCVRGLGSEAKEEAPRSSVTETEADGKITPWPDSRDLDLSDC

Row | SMILES | Activity [1] [%] | Ki [2] | Emax ([3]; filed as inverse agonist) [%] | EC50 [4] | Emax ([3]; filed as agonist) [%]
1 | O=C1NC(c2ccc(F)cc2)(c2ccc(F)cc2)C(=O)N1c1ccccc1 | < 20 |  |  |  | 
2 | O=C(Nc1ccc(Br)cc1)NC(c1ccccc1)c1ccccc1 | < 20 |  |  |  | 
3 | O=C1NC(c2ccccc2)(c2ccccc2)C(=O)N1c1ccccc1 | < 20 |  |  |  | 
4 | O=C(Nc1ccc(Cl)cc1)NC(c1ccc(Br)cc1)c1ccc(Br)cc1 | 31 | 650 nM (antagonist) | -72 | 450 nM (inverse agonist) | 
5 | CCCCCCc1ccc(NC(=O)NC(c2ccccc2)c2ccccc2)cc1 | 24 |  |  |  | 
6 | O=C1NC(c2ccccc2)(c2ccccc2)C(=O)N1c1ccc(Br)cc1 | < 20 |  |  |  | 
7 | S=C(Nc1ccc(Cl)cc1)NC(c1ccc(Cl)cc1)c1ccc(Cl)cc1 | 23 | 1900 nM (antagonist) |  |  | 
8 | O=C(Nc1ccc(Cl)cc1)NC(c1ccc(Cl)cc1)c1ccc(Cl)cc1 | 24 | 1100 nM (antagonist) | -74 | 1050 nM (inverse agonist) | 
9 | S=C(Nc1ccc(Cl)cc1)NC(c1ccc(Br)cc1)c1ccc(Br)cc1 | 29 | 1500 nM (antagonist) | -61 | 1250 nM (inverse agonist) | 
10 | O=C(Nc1ccccc1)NC(c1ccc(Br)cc1)c1ccc(Br)cc1 | 38 | 2900 nM (antagonist) |  |  | 
11 | CCCCCCc1ccc(NC(=O)NC(c2ccc(Br)cc2)c2ccc(Br)cc2)cc1 | < 20 |  |  |  | 
12 | O=C(Nc1ccccc1)NC(c1ccc(F)cc1)c1ccc(F)cc1 | < 10 |  |  |  | 
13 | S=C(Nc1ccccc1)NC(c1ccc(Cl)cc1)c1ccc(Cl)cc1 | 23 | 2900 nM (antagonist) |  |  | 
14 | CCCCCCC(C)(C)c1cc(O)c2c(c1)OC(C)(C)[C@H]1CC=C(CO)C[C@H]21 [DEXANABINOL] |  | 19 nM (antagonist) |  | 0.6 nM (inverse agonist) | 200
15 | O=C1NC(c2ccc(Br)cc2)(c2ccc(Br)cc2)C(=O)N1c1ccccc1 | < 20 |  |  |  | 
16 | O=C(Nc1ccccc1)NC(c1ccc(Cl)cc1)c1ccc(Cl)cc1 | 23 | 7050 nM (antagonist) |  |  | 
17 | O=C1N(c2ccc(Cl)cc2)C(=S)NC1(c1ccc(Br)cc1)c1ccc(Br)cc1 | < 20 | 2750 nM (antagonist) |  |  | 
18 | O=C(Nc1ccc(F)cc1)NC(c1ccccc1)c1ccccc1 | < 10 |  |  |  | 
19 | O=C(Nc1ccc(I)cc1)NC(c1ccccc1)c1ccccc1 | < 10 |  |  |  | 
20 | O=C(Nc1ccccc1F)NC(c1ccccc1)c1ccccc1 | < 10 |  |  |  | 
21 | O=C(Nc1ccc(Cl)cc1)NC(c1ccccc1)c1ccccc1 | < 20 |  |  |  | 
22 | O=C(Nc1ccccc1)NC(c1ccccc1)c1ccccc1 | < 10 |  |  |  | 
23 | O=C1N(c2ccccc2)C(=S)NC1(c1ccc(Br)cc1)c1ccc(Br)cc1 | < 20 | 3450 nM (antagonist) |  |  | 
24 | O=C(Nc1ccc(Br)cc1)NC(c1ccc(Br)cc1)c1ccc(Br)cc1 | 22 | 500 nM (antagonist) | -61 | 500 nM (inverse agonist) | 
25 | O=C(Nc1ccc(CO)cc1)NC(c1ccc(Br)cc1)c1ccc(Br)cc1 | < 20 |  |  |  | 
26 | O=C(Nc1ccc(Br)cc1)NC(c1ccc(I)cc1)c1ccc(I)cc1 | 19 | 750 nM (antagonist) |  |  | 
27 | S=C(Nc1ccccc1)NC(c1ccc(Br)cc1)c1ccc(Br)cc1 | 29 | 1800 nM (antagonist) |  |  | 
28 | O=C(Nc1ccc(Br)cc1)NC(c1ccc(Cl)cc1)c1ccc(Cl)cc1 | 29 | 1250 nM (antagonist) | -66 | 700 nM (inverse agonist) | 
29 | O=C(Nc1ccc(I)cc1)NC(c1ccc(Br)cc1)c1ccc(Br)cc1 | 34 |  |  |  | 
30 | COc1ccc(NC(=O)NC(c2ccccc2)c2ccccc2)cc1 | < 20 |  |  |  | 
